Calls of active or inactive are those of the source. No cut-off for these calls is given here.
Assays:
Rattus norvegicus [1] = assay: Antiarthritic effect in Lewis rat adjuvant-induced arthritis model serum assessed as reduction in TNFalpha production at 200 ug, ip starting from arthritis onset and continued uninterrupted until study end by cytokine multiplex assay; format: functional, organism-based
Method in brief: (§1)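 Arthritic Lewis rats (Mtb 1.5 mg s.c. in mineral oil) were given 200 μg/rat i.p. daily from onset until the day before harvest; controls received DMSO/PBS vehicle. On d 18, blood was taken by cardiac puncture after euthanasia and serum stored at −80 °C. Serum pooled from 4 rats was assayed in triplicate by multiplex.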

Rattus norvegicus [2] = assay: Antiarthritic effect in Lewis rat adjuvant-induced arthritis model serum assessed as reduction in GRO/KC production at 200 ug, ip starting from arthritis onset and continued uninterrupted until study end by cytokine multiplex assay; format: functional, organism-based; method in brief: as §1
Rattus norvegicus [3] = assay: Antiarthritic effect in Lewis rat adjuvant-induced arthritis model spleen adherent cells restimulated with sonicated Mtb post isolation assessed as reduction in CCR5 expression at 200 ug, ip starting from arthritis onset and continued uninterrupted until study end by qPCR; format: functional, organism-based
Method in brief: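 From onset of Mtb-induced arthritis, rats received 200 μg/rat i.p. daily or vehicle. Spleen adherent cells harvested on d 18 (1.5–2.0 × 10^6 cells/well) were cultured in medium or with sonicated Mtb (10 μg/ml) for 24 h. Receptor mRNA was quantified by qPCR after TRIzol RNA isolation and cDNA synthesis, normalized to HGPRT and reported as relative message.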

Rattus norvegicus [4] = organism: Rattus norvegicus; assay: Antiarthritic effect in sonicated Mtb-stimulated spleen adherent cells isolated from Lewis rat adjuvant-induced arthritis model assessed as reduction in TNFalpha production pre-incubated with compound for 30 mins before stimulation with sonicated-Mtb for 48 hrs by multiplex assay; format: functional, tissue-based
[5] = Increase in CCR1 protein surface expression in sonicated Mtb-stimulated spleen adherent cells isolated Inhibition of cell migration of RANTES-stimulated spleen adherent cells isolated from Lewis rat adjuvant-induced arthritis model at 0. 3 uM by Transwell cell migration assay; format: functional
Method in brief: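 Transwell assay with 8-μm polycarbonate inserts. Spleen adherent cells (1 × 10^6) from arthritic rats were placed in the upper chamber; the lower chamber held serum-free RPMI with RANTES (50 ng/ml) ± compound (0.1, 0.3 μM). Cells migrated 24 h at 37 °C, 5% CO2. Lower-surface cells were fixed in 4% formaldehyde, DAPI-stained, imaged at 10× and counted by image analysis. RANTES alone was set as 100%.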

Rattus norvegicus [6] = assay: Antiarthritic effect in Lewis rat adjuvant-induced arthritis model lymph node cells restimulated with sonicated Mtb post isolation assessed as reduction in MCP1 production at 200 ug, ip starting from arthritis onset and continued uninterrupted until study end by cytokine multiplex assay; format: functional, organism-based
Method in brief: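 Male Lewis rats were immunized s.c. with heat-killed Mtb H37Ra (1.5 mg/rat) in mineral oil. From arthritis onset they received 200 μg/rat i.p. daily (DMSO stock diluted in PBS); controls got 1.2% DMSO in PBS. On d 18, draining lymph node or synovial-infiltrating cells were cultured at 1.5 × 10^6/well in 2% FBS medium ± sonicated Mtb (10 μg/ml) for 24 h. Supernatants were analysed by multiplex.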

CC1=C(O)C(=O)C=C2C1=CC=C1[C@@]2(C)CC[C@@]2(C)[C@@H]3C[C@](C)(C(=O)O)CC[C@]3(C)CC[C@]12C [CELASTROL]
Activity (Rattus norvegicus [1]): Active
Activity (Rattus norvegicus [2]): Active
Activity (Rattus norvegicus [3]): Active
Activity (Rattus norvegicus [4]): Dose-dependent effect
inhibition (INH) [5]: 63%
Activity (Rattus norvegicus [6]): inactive
